Source: ChEMBL document CHEMBL1671679, “Lack of pharmacokinetic interaction between amdoxovir and reduced- and standard-dose zidovudine in HIV-1-infected individuals” (Antimicrob Agents Chemother, 2010)

What was measured:
[1] = test system: Homo sapiens; assay: Tmax in HIV-1 infected patient assessed as beta-D-dioxolane guanosine level at 500 mg, po bid on day 10 by LC-MS/MS analysis; format: ADME, organism-based; settings: in vivo
Outline: (§1)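 Treatment-naive Hispanic HIV-1-infected adults (≥5,000 RNA copies/ml, CD4 ≥200 cells/mm3). Blood drawn after first dose on day 1 (0–12 h) and after last dose on day 10 (0–48 h) into DCF-containing EDTA tubes to block ex vivo deamination, centrifuged, plasma stored −80°C. Methanol extraction with internal standard, LC-MS/MS (linear 2–3,000 ng ml−1 for AMDX and DXG). Noncompartmental analysis assuming extravascular input; geometric means reported.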

[2] = test system: Homo sapiens; assay: Cmax in HIV-1 infected patient assessed as beta-D-dioxolane guanosine level at 500 mg, po bid on day 10 by LC-MS/MS analysis; format: ADME, organism-based; design: dose 500 mg, route oral; settings: in vivo
Outline: (§2)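 Untreated Hispanic HIV-1-infected adults (viral load ≥5,000 copies/ml, CD4 ≥200 cells/mm3). Blood was drawn into DCF-containing EDTA tubes on day 1 (0–12 h) and on day 10 (0–48 h post last dose), then stored at −80°C. Plasma was methanol-extracted with an internal standard and run by LC-MS/MS (2–3,000 ng/ml AMDX/DXG; 2–5,000 ng/ml ZDV). Noncompartmental analysis assumed extravascular input; τ = 12 h; geometric means reported; accumulation was taken as AUCτ day 10/day 1.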

[3] = test system: Homo sapiens; assay: AUC (0 to 12 hrs) in HIV-1 infected patient assessed as beta-D-dioxolane guanosine level at 500 mg, po bid on day 10 by LC-MS/MS analysis; format: ADME, organism-based, Plasma; design: dose 500 mg, time < 12 hr, route oral; settings: in vivo; outline: as §2
[4] = test system: Homo sapiens; assay: Apparent oral clearance in HIV-1 infected patient assessed as beta-D-dioxolane guanosine level at 500 mg, po bid on day 10 by LC-MS/MS analysis; format: ADME, organism-based; settings: in vivo; outline: as §2
[5] = test system: Homo sapiens; assay: Half life in HIV-1 infected patient assessed as beta-D-dioxolane guanosine level at 500 mg, po bid on day 10 by LC-MS/MS analysis; format: ADME, organism-based; settings: in vivo; outline: as §2
[6] = test system: Homo sapiens; assay: (§3) Ratio of AUC (0 to 12 hrs) in HIV-1 infected patient assessed as beta-D-dioxolane guanosine level at 500 mg, po bid on day 10 to AUC (0 to 12 hrs) in HIV-1 infected patient assessed as beta-D-dioxolane guanosine level at 500 mg, po bid on day 1; format: ADME, organism-based; settings: in vivo; outline: as §2
[7] = test system: Homo sapiens; assay: Tmax in HIV-1 infected patient assessed as beta-D-dioxolane guanosine level at 500 mg, po bid on day 10 coadministered with 200 mg, po bid zidovudine by LC-MS/MS analysis; format: ADME, organism-based; settings: in vivo; outline: as §1
[8] = test system: Homo sapiens; assay: Cmax in HIV-1 infected patient assessed as beta-D-dioxolane guanosine level at 500 mg, po bid on day 10 coadministered with 200 mg, po bid zidovudine by LC-MS/MS analysis; format: ADME, organism-based; design: dose 500 mg, route oral; settings: in vivo; outline: as §2
[9] = test system: Homo sapiens; assay: AUC (0 to 12 hrs) in HIV-1 infected patient assessed as beta-D-dioxolane guanosine level at 500 mg, po bid on day 10 coadministered with 200 mg, po bid zidovudine by LC-MS/MS analysis; format: ADME, organism-based, Plasma; design: time < 12 hr, dose 500 mg, route oral; settings: in vivo; outline: as §2
[10] = test system: Homo sapiens; assay: Apparent oral clearance in HIV-1 infected patient assessed as beta-D-dioxolane guanosine level at 500 mg, po bid on day 10 coadministered with 200 mg, po bid zidovudine by LC-MS/MS analysis; format: ADME, organism-based; settings: in vivo; outline: as §2
[11] = test system: Homo sapiens; assay: Half life in HIV-1 infected patient assessed as beta-D-dioxolane guanosine level at 500 mg, po bid on day 10 coadministered with 200 mg, po bid zidovudine by LC-MS/MS analysis; format: ADME, organism-based; settings: in vivo; outline: as §2
[12] = test system: Homo sapiens; assay: as §3, with “day 10 coadministered with 200 mg, po bid zidovudine to AUC” for “day 10 to AUC”, “day 1 coadministered with 200 mg, po bid zidovudine” for “day 1”; format: ADME, organism-based; settings: in vivo; outline: as §2
[13] = test system: Homo sapiens; assay: Tmax in HIV-1 infected patient assessed as beta-D-dioxolane guanosine level at 500 mg, po bid on day 10 coadministered with 300 mg, po bid zidovudine by LC-MS/MS analysis; format: ADME, organism-based; settings: in vivo; outline: as §1
[14] = test system: Homo sapiens; assay: Cmax in HIV-1 infected patient assessed as beta-D-dioxolane guanosine level at 500 mg, po bid on day 10 coadministered with 300 mg, po bid zidovudine by LC-MS/MS analysis; format: ADME, organism-based; design: dose 500 mg, route oral; settings: in vivo; outline: as §2
[15] = test system: Homo sapiens; assay: AUC (0 to 12 hrs) in HIV-1 infected patient assessed as beta-D-dioxolane guanosine level at 500 mg, po bid on day 10 coadministered with 300 mg, po bid zidovudine by LC-MS/MS analysis; format: ADME, organism-based, Plasma; design: time < 12 hr, dose 500 mg, route oral; settings: in vivo; outline: as §2
[16] = test system: Homo sapiens; assay: Apparent oral clearance in HIV-1 infected patient assessed as beta-D-dioxolane guanosine level at 500 mg, po bid on day 10 coadministered with 300 mg, po bid zidovudine by LC-MS/MS analysis; format: ADME, organism-based; settings: in vivo; outline: as §2
[17] = test system: Homo sapiens; assay: Half life in HIV-1 infected patient assessed as beta-D-dioxolane guanosine level at 500 mg, po bid on day 10 coadministered with 300 mg, po bid zidovudine by LC-MS/MS analysis; format: ADME, organism-based; settings: in vivo; outline: as §2
[18] = test system: Homo sapiens; assay: as §3, with “day 10 coadministered with 300 mg, po bid zidovudine to AUC” for “day 10 to AUC”, “day 1 coadministered with 300 mg, po bid zidovudine” for “day 1”; format: ADME, organism-based; settings: in vivo; outline: as §2
[19] = test system: Homo sapiens; assay: Cmax in HIV-1 infected patient assessed as beta-D-dioxolane guanosine level at 500 mg, po bid on day 1 by LC-MS/MS analysis; format: ADME, organism-based; design: dose 500 mg, route oral; settings: in vivo; outline: as §2
[20] = test system: Homo sapiens; assay: Half life in HIV-1 infected patient assessed as beta-D-dioxolane guanosine level at 500 mg, po bid on day 1 by LC-MS/MS analysis; format: ADME, organism-based; settings: in vivo; outline: as §2
[21] = Drug level in HIV-1 infected patient urine assessed as beta-D-dioxolane guanosine level at 500 mg, po bid on day 10 by LC-MS/MS analysis; format: ADME, organism-based; settings: human, in vivo
Outline: (§4)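 At steady state (day 10), urine collected over one 12-h dose interval was analyzed by LC-MS/MS for AMDX, DXG, ZDV and ZDV-5′-O-glucuronide. Samples were diluted 100-fold, and the assay was linear from 1 to 500 μg/ml. Results are expressed as percentage of the dose recovered as each analyte (geometric means). Subjects were untreated HIV-1-infected adults.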

[22] = Drug level in HIV-1 infected patient urine assessed as beta-D-dioxolane guanosine level at 500 mg, po bid on day 10 coadministered with 200 mg, po bid zidovudine by LC-MS/MS analysis; format: ADME, organism-based; settings: human, in vivo; outline: as §4
[23] = Drug level in HIV-1 infected patient urine assessed as beta-D-dioxolane guanosine level at 500 mg, po bid on day 10 coadministered with 300 mg, po bid zidovudine by LC-MS/MS analysis; format: ADME, organism-based; settings: human, in vivo; outline: as §4

With `Nc1nc2c(ncn2[C@H]2CO[C@@H](CO)O2)c(=O)[nH]1` as the compound, how does the Tmax [1] read?
Its Tmax is 1.3 h.

And the Cmax [2]?
The Cmax was 1545 ng/mL.

What about the AUC [3] of the same compound?
Its AUC is 6834 ng·h/mL.

And the CL/F [4]?
The CL/F was 0.88 L/h/kg.

What about the t1/2 [5] of the same compound?
Its t1/2 is 17.6 h.

And the “Ratio AUC” value [6]?
The value was 1.18.

What about the Tmax [7] of the same compound?
Its Tmax is 1.5 h.

What about the Cmax [8] of the same compound?
The Cmax was 1315 ng/mL.

And the AUC [9]?
Its AUC is 6225 ng·h/mL.

What about the CL/F [10] of the same compound?
Its CL/F is 0.95 L/h/kg.

And the t1/2 [11]?
Its t1/2 is 14.7 h.

And the “Ratio AUC” value [12]?
Its value is 0.91.

And the Tmax [13]?
Its Tmax is 1.8 h.

And the Cmax [14]?
The Cmax was 1908 ng/mL.

What about the AUC [15] of the same compound?
The AUC was 7658 ng·h/mL.

What about the CL/F [16] of the same compound?
The CL/F was 0.91 L/h/kg.

What about the t1/2 [17] of the same compound?
Its t1/2 is 14.8 h.

And the “Ratio AUC” value [18]?
Its value is 1.19.

What about the Cmax [19] of the same compound?
Its Cmax is 1272 ng/mL.

What about the t1/2 [20] of the same compound?
The t1/2 was 2.5 h.

And the Drug uptake [21]?
Its Drug uptake is 25.3%.

What about the Drug uptake [22] of the same compound?
The Drug uptake was 26.2%.

And the Drug uptake [23]?
Its Drug uptake is 27.7%.
